An excerpt weighted towards active compounds, which were near 4.7% of everything screened.
ADAM17 inh: inhibits human ADAM17 | P78536 | recombinant ADAM17, EDANS/DABCYL FRET peptide cleavage | inhibition, % at 6.95 µM | 370,000 compounds, 0.83% hits;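 active = inhibition above the mean of compounds lying between control limits plus 3 SD, set per campaign, cut at about 8.5% in these data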
MT1-MMP act inh: blocks activation of human MT1-MMP. HT1080 RFP-PRO-GFP cells, GFP/RFP ratio fluorescence, overnight; percent of plate control window, DMSO zero. GFP/RFP ratio change, % at 20 µM. 360,000 compounds, 0.061% hits. AID 651647;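 active = GFP/RFP ratio change of at least 30% with cell ATP level not reduced by more than half and red fluorescence within 50% of control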
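Assay system – RFP-PRO-GFP reporter HT1080 cells · Compound dosing – single dose of 20 µM compound, 1% DMSO final · Incubation – overnight compound exposure at 37 °C · Measure – GFP/RFP fluorescence ratio · Benchmarks – DMSO wells and RFP-L50D-GFP cells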
GRIN3A LBD mod: NR3A (human) ligand-binding domain modulation | NR3A LBD differential scanning fluorimetry, Tm shift; 0% = protein alone, 100% = glycine-bound protein | 340,000 compounds, 2.5% hits | AID 1259313 | Tm shift relative to glycine control, % at 25 µM;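 active = melting temperature shift of at least 10% of the positive control shift, at one fixed dose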
ADAM10 inh: inhibitors of human ADAM10 | recombinant ADAM10, EDANS/DABCYL FRET peptide cleavage, 3 h | inhibition, % at 7 µM | 370,000 compounds, 0.62% hits | AID 720582;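 active = inhibition above a per-campaign cutoff equal to the mean of compounds falling between control-based bounds plus 3 SD, cut at about 20% in these data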
Target sequence (O14672 214-748 limits assumed): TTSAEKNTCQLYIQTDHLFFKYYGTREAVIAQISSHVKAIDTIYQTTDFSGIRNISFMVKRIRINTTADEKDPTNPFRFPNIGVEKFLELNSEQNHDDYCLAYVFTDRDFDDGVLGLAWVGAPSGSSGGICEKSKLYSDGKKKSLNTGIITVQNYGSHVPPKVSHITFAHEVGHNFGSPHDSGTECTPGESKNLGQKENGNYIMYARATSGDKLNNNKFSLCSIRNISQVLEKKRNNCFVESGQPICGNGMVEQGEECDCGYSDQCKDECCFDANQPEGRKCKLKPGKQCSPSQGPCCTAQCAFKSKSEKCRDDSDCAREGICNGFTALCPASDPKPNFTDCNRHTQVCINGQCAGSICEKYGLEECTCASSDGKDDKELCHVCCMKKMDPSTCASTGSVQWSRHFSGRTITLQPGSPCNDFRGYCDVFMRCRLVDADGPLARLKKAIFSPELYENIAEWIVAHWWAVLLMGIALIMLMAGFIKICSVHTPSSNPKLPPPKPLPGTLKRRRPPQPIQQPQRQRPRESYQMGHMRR
MPTP inh: blocks calcium-induced mitochondrial swelling; AID 602449; 360,000 compounds, 1.4% hits; inhibition, % at 10 µM; isolated mouse mitochondria, Ca2+ swelling absorbance, 30 min;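 active = inhibition of 50% or more, scaled per plate between neutral and stimulator controls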
SKN-1 block: inhibitors of C. elegans SKN-1; inhibition, % at 21.8 µM; AID 624304; 360,000 compounds, 0.49% hits; C. elegans VP596 Pgst-4::GFP/RFP ratio, acrylamide-induced, 24 h;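 active = interference check ratio from 0.5 to 1.5 plus GFP to RFP signal ratio inhibition reaching or exceeding a fixed threshold, cut at about 30% in these data, passing the limit was not always enough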
ADAM10 confirm: confirmation of inhibitors of human ADAM10; AID 743208; inhibition, % at 6.95 µM; ADAM10 QFRET peptide cleavage, EDANS fluorescence; 2,100 compounds, 1% hits; shares compounds with ADAM10 inh;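 active = inhibition above about 20% chosen separately for each screening run, limit read from the data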
ADAM17 ctr: counter-screen for ADAM10 exosite inhibitors: inhibitors of human ADAM17; AID 743214; inhibition, % at 6.95 µM; 2,100 compounds, 0.5% hits; ADAM17 QFRET peptide cleavage, EDANS fluorescence; shares compounds with ADAM10 inh;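 active = mean triplicate inhibition above the solvent-only control wells' mean plus 3 SD, cut at about 12% in these data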
ADAM10 ctr: ADAM10 inhibition, counter-screen for ADAM17 exosite hits; shares compounds with ADAM17 inh; recombinant ADAM10, EDANS/DABCYL FRET peptide cleavage, 3 h; inhibition, % at 6.95 µM; 2,900 compounds, 47% hits;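 active = mean inhibition over the triplicate runs exceeds the activity threshold set in the earlier primary screen, cut at about 20% in these data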
ADAM17 confirm: human ADAM17 inhibition, confirmation; AID 743257; inhibition, % at 6.95 µM; recombinant ADAM17, EDANS/DABCYL QFRET peptide cleavage; 2,900 compounds, 65% hits; shares compounds with ADAM17 inh;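 active = mean inhibition across replicates above the hit cutoff set in the primary screen, cut at about 8.5% in these data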
Large screens that a line does not name were inactive (follow-up assays come after a bar, where shown).

Cc1cc(C)cc(-n2c(SC(C)C(=O)NCc3ccc4c(c3)OCO4)nc3ccccc3c2=O)c1 (configuration not stated)	ADAM17 inh 11, ADAM10 inh 23 | ADAM10 confirm inactive | ADAM17 ctr inactive | ADAM10 ctr inactive | ADAM17 confirm 11
OC(c1ccc(Cl)c(F)c1)c1ncc(-c2cccc(C(F)(F)F)c2)[nH]1 (configuration not stated)	ADAM17 inh 10.6, ADAM10 inh 31.5 (no result: GRIN3A LBD mod) | ADAM10 confirm inactive | ADAM17 ctr inactive | ADAM10 ctr 26.1 | ADAM17 confirm 14.4
C=CCN(CC=C)Cc1cc(=O)oc2ccc3ccccc3c12	none (no result: GRIN3A LBD mod)
O=S(Cc1cc(Oc2ccccc2)nc(-c2ccccc2)n1)c1ccccc1 (configuration not stated)	ADAM17 inh 10.6, ADAM10 inh 26.0 | ADAM10 confirm inactive | ADAM17 ctr inactive | ADAM10 ctr inactive | ADAM17 confirm inactive
COC(=O)[C@]12C[C@H](CC(=O)NCc3cccc(C(F)(F)F)c3)C(=O)N(Cc3ccco3)C1=C[C@H](C(C)(C)C)O[C@@H]2C	ADAM17 inh 10.0, ADAM10 inh 22 (no result: MT1-MMP act inh, GRIN3A LBD mod, MPTP inh, SKN-1 block) | ADAM10 confirm inactive | ADAM17 ctr inactive | ADAM10 ctr 42 | ADAM17 confirm 21
CN(C)c1ccc(NC(=O)c2cn(-c3ccccc3)nc2-c2cccs2)cc1	ADAM17 inh 13, ADAM10 inh 28 | ADAM10 confirm inactive | ADAM17 ctr inactive | ADAM10 ctr inactive | ADAM17 confirm 9.7
COC(=O)[C@]12C[C@H](CC(=O)NCCc3ccccc3OC)C(=O)N(Cc3cccc4ccccc34)C1=C[C@H](C(C)C)O[C@@H]2C1CC1	ADAM17 inh 11, ADAM10 inh 22 (no result: MT1-MMP act inh, GRIN3A LBD mod, MPTP inh, SKN-1 block) | ADAM10 confirm inactive | ADAM17 ctr inactive | ADAM10 ctr 27 | ADAM17 confirm 17
CC(C)C[C@H](NC(=O)c1nc[nH]c1C(=O)N1CCN(C(=O)OC(C)(C)C)CC1)C(=O)OCc1ccccc1	ADAM17 inh 9.9, ADAM10 inh 25 | ADAM10 confirm inactive | ADAM17 ctr inactive | ADAM10 ctr 27 | ADAM17 confirm 11
CC(=O)CSc1ccc(-c2nc3ccccc3[nH]2)cn1	none
CC(C)OC(=O)CSc1nnc(C2CCCCC2)n1N	none
Nc1[nH]c(C(=O)c2ccccc2)c(-c2cccc(C(F)(F)F)c2)c1C(=O)NCCc1c[nH]c2ccccc12	ADAM17 inh 9.0, ADAM10 inh 23.6 (no result: MT1-MMP act inh, GRIN3A LBD mod, MPTP inh, SKN-1 block) | ADAM10 confirm inactive | ADAM17 ctr inactive | ADAM10 ctr 27.4 | ADAM17 confirm 14.5
Cc1ccc(CN2CCc3c(OCc4ccc(F)cc4)cccc3C2=O)cc1	none
CNc1cccc(-c2ccc(C(C)=O)s2)n1	none (no result: GRIN3A LBD mod)
Cc1c(N/N=C(\C#N)C(=O)c2ccc(Cl)cc2)c(=O)n(-c2ccccc2)n1C	none
O=C(NCCCc1ccccc1)[C@H](Cc1c[nH]c2ccccc12)NC1(C(=O)NCCc2c[nH]c3ccccc23)CCC1	ADAM17 inh 15.8, ADAM10 inh 31.4 (no result: MT1-MMP act inh, GRIN3A LBD mod, MPTP inh, SKN-1 block) | ADAM10 confirm inactive | ADAM17 ctr inactive | ADAM10 ctr 30.5 | ADAM17 confirm 14.3
CN1CCN(CCC(=O)N2c3ccccc3Sc3ccc(Cl)cc32)CC1	none
Clc1cccc(NCc2nnc(SCc3ccc(Cl)cc3Cl)o2)c1	ADAM17 inh 9.3, ADAM10 inh 30.8 | ADAM10 confirm inactive | ADAM17 ctr inactive | ADAM10 ctr inactive | ADAM17 confirm 14.3
COc1ccc(C)cc1NC(=O)C(Sc1nnc(-c2ccncc2)n1-c1ccc(Cl)cc1)c1ccccc1 (configuration not stated)	ADAM17 inh 11.3, ADAM10 inh 24.9 | ADAM10 confirm inactive | ADAM17 ctr inactive | ADAM10 ctr 30.5 | ADAM17 confirm 21.7
O=C(CSc1nnc(-c2cccs2)n1Cc1ccco1)Nc1ccc(Oc2ccccc2)cc1	ADAM17 inh 8.7, ADAM10 inh 21.2 (no result: MT1-MMP act inh, GRIN3A LBD mod, MPTP inh, SKN-1 block) | ADAM10 confirm inactive | ADAM17 ctr inactive | ADAM10 ctr 27.7 | ADAM17 confirm 13.5
CC(C)C[C@H](NC(=O)c1nc[nH]c1C(=O)NC1CCN(C(=O)OC(C)(C)C)CC1)C(=O)OCc1ccccc1	ADAM17 inh 16, ADAM10 inh 37 | ADAM10 confirm inactive | ADAM17 ctr inactive | ADAM10 ctr 29 | ADAM17 confirm 16
Cc1ccc(NS(=O)(=O)c2ccc(C)c(NC(=O)c3ccc(S(=O)(=O)N4CCCCCC4)cc3)c2)c(C)c1	ADAM17 inh 8.8, ADAM10 inh 23.3 (no result: GRIN3A LBD mod) | ADAM10 confirm inactive | ADAM17 ctr inactive | ADAM10 ctr 45.7 | ADAM17 confirm 23.6
O=C(CN1CCN(c2ccccc2O)CC1)Nc1ccc(S(=O)(=O)N2CCCCCC2)cc1	none
COc1ccc(-c2c(C)oc3c(CN4CCCCC4C)c(O)ccc3c2=O)cc1OC (configuration not stated)	none
COc1cccc(NC(=S)N(Cc2ccccn2)Cc2ccccc2Cl)c1	ADAM17 inh 9.3, ADAM10 inh 22 | ADAM10 confirm inactive | ADAM17 ctr inactive | ADAM10 ctr 24 | ADAM17 confirm 13
COc1ccc(NC(=O)c2ccc(NC3CC(=O)N(c4ccc(C)cc4C)C3=O)cc2)cc1 (configuration not stated)	none
CCCCNC(=S)NNC(=O)c1csc(C)c1C	none
COc1ccc(Cl)cc1NC(=S)NCCc1c[nH]c2ccccc12	ADAM17 inh 10.1, GRIN3A LBD mod 28.7, ADAM10 inh 22.0 | ADAM10 confirm inactive | ADAM17 ctr inactive | ADAM10 ctr 35.9 | ADAM17 confirm 21.0
O=c1nc(-c2ccccc2)n(-c2ccc(Cl)cc2)[nH]1	none

Compound activity as filed in PubChem BioAssay.
